Experimental data: ChEMBL document CHEMBL4689842, “EUbOPEN Chemogenomics Library wave 1” (2021)

System: HEK-293T
Experiment: Multiplex assay against HEK293T;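 for Population Tubulin-Different-Phenotype (%): share of the cells with healthy nuclei that show this phenotype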
Type: toxicity, cell-based
Settings: human
Method in brief: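 Live cells were stained at seeding with Hoechst33342, BioTracker Green Microtubule Cytoskeleton Dye, MitoTracker Red and Annexin V Alexa Fluor 680. Following compound addition, they were imaged on a CQ1 microscope at 37°C and 5% CO2 and gated by CellPathfinder machine learning into Hoechst high-intensity objects or normal cells, with normal cells split into healthy, pyknosed or fragmented nuclei and pyknosed cells into mitotic or apoptotic. Tubulin, mitochondrial-mass and membrane-permeability phenotypes are per cents of healthy-nucleus cells.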

[1] = 12 h, 1 µM, compound concentration 1 uM, replicate 1
[2] = 12 h, 1 µM, compound concentration 1 uM, replicate 2
[3] = 12 h, 10 µM, compound concentration 10 uM, replicate 1
[4] = 12 h, 10 µM, compound concentration 10 uM, replicate 2
[5] = 24 h, 1 µM, compound concentration 1 uM, replicate 1
[6] = 24 h, 1 µM, compound concentration 1 uM, replicate 2
[7] = 24 h, 10 µM, compound concentration 10 uM, replicate 1
[8] = 24 h, 10 µM, compound concentration 10 uM, replicate 2

Cc1c(Nc2ccc(S(=O)(=O)N3CCN(C)CC3)cc2F)nc2ccc(Nc3cnn(C4CC4)c3)cn2c1=O
Population Apoptotic (%) [1]: 17% | Population Fragmented Nuclei (%) [1]: 13% | Population Healthy Nuclei (%) [1]: 52% | Population Hoechst High Intensity Objects (%) [1]: 16% | Population Membrane Permeable-Phenotype (%) [1]: 15% | Population Mitochondria Different-Phenotype (%) [1]: 11% | Population Mitotic Cells (%) [1]: 82% | Population Normal (%) [1]: 83% | Population Pyknosed Nuclei (%) [1]: 33% | Population Tubulin-Different-Phenotype (%) [1]: 47% | Total Cell Count [1]: 566 | Population Apoptotic (%) [2]: 11% | Population Fragmented Nuclei (%) [2]: 3% | Population Healthy Nuclei (%) [2]: 83% | Population Hoechst High Intensity Objects (%) [2]: 3% | Population Membrane Permeable-Phenotype (%) [2]: 14% | Population Mitochondria Different-Phenotype (%) [2]: 29% | Population Mitotic Cells (%) [2]: 88% | Population Normal (%) [2]: 96% | Population Pyknosed Nuclei (%) [2]: 12% | Population Tubulin-Different-Phenotype (%) [2]: 73% | Total Cell Count [2]: 888 | Population Apoptotic (%) [3]: 17% | Population Fragmented Nuclei (%) [3]: 11% | Population Healthy Nuclei (%) [3]: 73% | Population Hoechst High Intensity Objects (%) [3]: 8% | Population Membrane Permeable-Phenotype (%) [3]: 4% | Population Mitochondria Different-Phenotype (%) [3]: 4% | Population Mitotic Cells (%) [3]: 82% | Population Normal (%) [3]: 91% | Population Pyknosed Nuclei (%) [3]: 15% | Population Tubulin-Different-Phenotype (%) [3]: 4% | Total Cell Count [3]: 791 | Population Apoptotic (%) [4]: 4% | Population Fragmented Nuclei (%) [4]: 6% | Population Healthy Nuclei (%) [4]: 89% | Population Hoechst High Intensity Objects (%) [4]: 2% | Population Membrane Permeable-Phenotype (%) [4]: 2% | Population Mitochondria Different-Phenotype (%) [4]: 10% | Population Mitotic Cells (%) [4]: 95% | Population Normal (%) [4]: 97% | Population Pyknosed Nuclei (%) [4]: 4% | Population Tubulin-Different-Phenotype (%) [4]: 7% | Total Cell Count [4]: 1683 | Population Apoptotic (%) [5]: 27% | Population Fragmented Nuclei (%) [5]: 16% | Population Healthy Nuclei (%) [5]: 60% | Population Hoechst High Intensity Objects (%) [5]: 11% | Population Membrane Permeable-Phenotype (%) [5]: 21% | Population Mitochondria Different-Phenotype (%) [5]: 9% | Population Mitotic Cells (%) [5]: 72% | Population Normal (%) [5]: 88% | Population Pyknosed Nuclei (%) [5]: 23% | Population Tubulin-Different-Phenotype (%) [5]: 65% | Total Cell Count [5]: 536 | Population Apoptotic (%) [6]: 12% | Population Fragmented Nuclei (%) [6]: 6% | Population Healthy Nuclei (%) [6]: 85% | Population Hoechst High Intensity Objects (%) [6]: 5% | Population Mitochondria Different-Phenotype (%) [6]: 16% | Population Mitotic Cells (%) [6]: 87% | Population Normal (%) [6]: 94% | Population Pyknosed Nuclei (%) [6]: 7% | Population Tubulin-Different-Phenotype (%) [6]: 83% | Total Cell Count [6]: 1100 | Population Apoptotic (%) [7]: 16% | Population Fragmented Nuclei (%) [7]: 8% | Population Healthy Nuclei (%) [7]: 85% | Population Hoechst High Intensity Objects (%) [7]: 4% | Population Membrane Permeable-Phenotype (%) [7]: 9% | Population Mitochondria Different-Phenotype (%) [7]: 3% | Population Mitotic Cells (%) [7]: 83% | Population Normal (%) [7]: 95% | Population Pyknosed Nuclei (%) [7]: 6% | Population Tubulin-Different-Phenotype (%) [7]: 8% | Total Cell Count [7]: 922 | Population Apoptotic (%) [8]: 0% | Population Fragmented Nuclei (%) [8]: 18% | Population Healthy Nuclei (%) [8]: 79% | Population Hoechst High Intensity Objects (%) [8]: 3% | Population Membrane Permeable-Phenotype (%) [8]: 7% | Population Mitochondria Different-Phenotype (%) [8]: 2% | Population Mitotic Cells (%) [8]: 100% | Population Normal (%) [8]: 96% | Population Pyknosed Nuclei (%) [8]: 2% | Population Tubulin-Different-Phenotype (%) [8]: 10% | Total Cell Count [8]: 2721
